# Screening data deposited in PubChem BioAssay by Sanford-Burnham Center for Chemical Genomics.
# EBI2 antag = blocks human EBI2 receptor beta-arrestin signaling. P32249. EBI2 beta-arrestin recruitment, luminescence, 7a,25-OHC stimulated. inhibition, % at 5 µM. 360,000 compounds, 0.81% hits. AID 651636; in the data active means inhibition above about 38%;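 further: enzyme fragment complementation signal reports receptor beta-arrestin coupling in cells; 0% = agonist plus DMSO wells and 100% = wells without agonist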
# CCR6 antagonist = CCR6 (human) receptor antagonism | 340,000 compounds, 0.49% hits | inhibition, % at 20 µM | P51684 | AID 493098 | CHO-K1 CCR6 PathHunter beta-arrestin, luminescence, CCL20-stimulated;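 active means compounds whose inhibition of the agonist-driven luminescence signal at 20 µM reaches about 50%, limit read from the data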;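 further: cells stimulated with CCL20 at 14 nM final; plate controls were DMSO with CCL20 for no effect and DMSO without agonist for full effect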
# Target sequence (P51684 whole entry, looked up): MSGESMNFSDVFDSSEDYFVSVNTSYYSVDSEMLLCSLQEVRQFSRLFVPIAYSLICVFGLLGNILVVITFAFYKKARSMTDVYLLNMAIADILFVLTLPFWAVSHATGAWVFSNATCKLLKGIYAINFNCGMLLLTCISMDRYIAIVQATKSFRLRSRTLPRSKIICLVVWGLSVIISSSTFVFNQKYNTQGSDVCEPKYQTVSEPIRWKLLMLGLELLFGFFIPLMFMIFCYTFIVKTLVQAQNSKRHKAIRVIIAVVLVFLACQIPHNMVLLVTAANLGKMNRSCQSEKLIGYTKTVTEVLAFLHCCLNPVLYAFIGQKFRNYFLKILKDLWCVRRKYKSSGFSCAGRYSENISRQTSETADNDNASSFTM
# CXCR6 block = CXCR6 (human) receptor inhibition | O00574 | CHO-K1 PathHunter CXCR6 beta-arrestin, luminescence | inhibition, % at 20 µM | 360,000 compounds, 0.36% hits; in the data active means inhibition above about 34%, passing the limit was not always enough;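 further: antagonist mode with CXCL16 agonist at 10 nM final; 0% = 10 nM CXCL16 with DMSO and 100% = unstimulated wells without agonist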
# APJ agonist = activates the human apelin receptor APJ | P35414 | CHO-K1 APJ PathHunter beta-arrestin, luminescence; 0% DMSO wells, 100% apelin | 330,000 compounds, 0.11% hits | AID 2520 | activation, % at 20 µM;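 active means activation more than six SD over the plate average, tested at 20 µM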;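 further: 0% = DMSO alone and 100% = apelin-13 at 10 nM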
#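 system = engineered CHO-K1 APJ arrestin reporter cells | input = 1000 cells per well | timing = overnight seeding, 90 min compound at 25 °C, 1 h detection | measured by = enzyme-fragment complementation luminescence | read-out = beta-arrestin recruitment to APJ as agonist activity, luminescent signal | control set = negative DMSO alone, positive Apelin-13 at 10 nM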
# APJ antag = APJ receptor antagonism; CHO-K1 APJ beta-arrestin complementation, luminescence; P35414; 330,000 compounds, 0.32% hits; inhibition, % at 20 µM;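 active means inhibition above about 40% at 20 µM, limit read from the data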;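 further: cells challenged with 10 nM apelin-13 agonist together with compound; plate controls were apelin-13 plus DMSO wells for no effect and DMSO wells lacking apelin-13 for full effect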
# APJ antag confirm = confirmation of human APJ apelin receptor antagonists; 950 compounds, 66% hits; shares compounds with APJ antag; AID 2766; inhibition, % at 20 µM; APJ beta-arrestin recruitment, luminescence, antagonist mode; in the data active means inhibition above about 50%
# An asterisk follows results filed as active; x = no result shown. Only some compounds are listed: those with a hit (about 1.5% of all), similar ones and a draw of the others.
SMILES,EBI2 antag,CCR6 antagonist,CXCR6 block,APJ agonist,APJ antag,APJ antag confirm
CCC(=O)N1CCCC(C(=O)Nc2ccc3cn[nH]c3c2)CC1 (stereo unspecified),-11,x,-7,x,x,x
O=S(=O)(N/N=C\c1ccc(-c2ccccc2Cl)o1)c1ccccc1,14,46,16,-12,59*,59*
COc1cc(SC)ccc1C(=O)OCC(=O)NCC(C)C,-4,2,3,-2,41*,-3
CCOc1cc(/C=N/Nc2nc(-c3cccc(S(=O)(=O)N4CCCC4)c3)cs2)ccc1O,8,3,-4,6,-56,x
Cc1ccc(C(=O)CNc2cccc([N+](=O)[O-])c2)cc1,22,22,13,-4,55*,39
COc1cccc(/C=C/c2ccc3cccc(O)c3n2)c1OC,23,50*,37,-8,54*,79*
CCOC(=O)CN(c1sc(C)c(C)c1C(=O)OCC)S(=O)(=O)c1ccc(C)cc1,-2,x,12,x,x,x
CCOC(=O)C1CCCN(C(=O)COc2ccc(C(=O)c3ccccc3)cc2)C1 (stereo unspecified),-7,12,2,0,-11,x
Cn1cc(-c2coc3c(C(=O)NCc4cccc(Cl)c4)cccc23)cn1,17,x,2,x,x,x
CC(C)OC(=O)CSc1nnc(-c2ccc(O)cc2)n1Cc1ccccc1,-6,13,1,-8,-8,x
COc1ccccc1N1CCN(C(=O)c2cccc(C(=O)N3CCN(c4ccccc4OC)CC3)c2)CC1,0,-2,13,5,-22,x
CC(C)C[C@@H](CN1CCC[C@H]1CN1C(=O)C(=O)NC[C@@H]1Cc1ccc(O)cc1)N1C[C@H](Cc2ccc(O)cc2)N(CCc2ccccc2)C(=O)C1=O,-12,x,-1,x,x,x
COc1ccc(C2=CC(=O)CC(c3ccc(F)cc3)C2)cc1 (stereo unspecified),40,14,4,-7,-1,x
O=C(c1ccc([N+](=O)[O-])cc1)N1CCN(Cc2ccccc2)CC1,16,8,-2,-3,2,x
N#CC(c1ccccc1O)N1N=C(c2ccccc2)CC1c1ccccc1 (stereo unspecified),12,54*,36,-9,67*,32
CC(C)NC(=S)N/N=C1\CCCCC1C1CCCCC1 (stereo unspecified),-10,85*,28,-7,43*,85*
C=CCN1C(=O)/C(=C\C=C2\N(C)c3ccccc3C2(C)C)SC1=S,38,71*,30,-7,57*,82*
OC[C@@H]1CN(Cc2ccc3c(c2)OCO3)C[C@H](n2cnc3c(N4CCN(c5ccccc5)CC4)ncnc32)O1,1,x,3,x,x,x
COc1cc(/C=C2\CCC/C(=C\c3ccc(O)c(OC)c3)C2=O)ccc1O,3,49,31,-8,40*,80*
O=[N+]([O-])c1ccc(/C=N/Nc2ccc3ccccc3c2)o1,2,63*,42*,-9,67*,81*
O=C1/C(=C\c2cccc(O)c2O)SC(=S)N1Cc1ccccc1,5,47,35,-8,42*,68*
COc1ccc(/C=C/C(=O)NCC(=O)N/N=C/c2cccnc2)cc1,12,-13,-3,-1,0,x
O=C(CNc1ccc(Br)cc1)c1ccc(Br)s1,38,66*,41*,-16,66*,108*
O=C(COC(=O)c1cccnc1)c1ccc(Cl)c(Cl)c1,10,81*,37,-14,85*,78*
O=c1c(N=Nc2ccc(O)cc2)c(-c2ccccc2)[nH]n1-c1ccc([N+](=O)[O-])cc1,34,52*,37,-6,54*,43
SMILES,EBI2 antag,CCR6 antagonist,CXCR6 block,APJ agonist,APJ antag,APJ antag confirm
O=C(N/N=C\c1ccc([N+](=O)[O-])o1)c1cncc(Br)c1,7,18,-11,3,42*,22
COC(=O)[C@]12CCCCC=C1N(Cc1ccc3c(c1)OCO3)C(=O)[C@H](CC(=O)NCCCCc1ccccc1)C2,31,x,x,x,x,x
O=C(Nc1nc(-c2ccccn2)cs1)c1cc(Cl)ccc1[N+](=O)[O-],40*,77*,59*,-8,72*,97*
CN1[C@@H](Cc2ccccc2)COc2cc(N3CCSCC3)ccc2S1(=O)=O,-1,x,-5,x,x,x
O=C(O)c1cc2cc(Cl)ccc2[nH]1,1,-10,7,x,x,x
Cc1cccc(C)c1-n1nnnc1C(c1ccnc2ccccc12)N1CCN(c2ccccc2F)CC1 (stereo unspecified),7,x,18,x,x,x
Cc1ccc(C(=O)CNc2cccc(Cl)c2)cc1,15,47,20,-9,66*,77*
C[C@H](NC(=O)[C@@H]1CCCN1C(=O)[C@@H]1CCCN1C(=O)c1cccc(Cl)c1)c1ccccc1,-9,x,-1,x,x,x
CNS(=O)(=O)c1cccc(C(=O)OCC(=O)c2ccc(S(=O)(=O)N3CCCCC3)cc2)c1,19,53*,34,-22,62*,60*
O=C(NCCS(=O)(=O)N1CCC2(CC1)OCCO2)c1ccccc1,-1,7,9,-2,-16,x
Cc1ccc2oc(=O)c3cnn(CC(=O)N4CCN(c5ccccc5)CC4)c3c2c1,23,24,8,4,11,x
CC(C(=O)OCC(=O)c1cccc([N+](=O)[O-])c1)N1C(=O)C2C3CCC(C3)C2C1=O (stereo unspecified),6,55*,-1,-9,58*,53*
O=C(N/N=C/c1ccccc1)c1sccc1OCc1ccc(F)cc1,-3,-19,5,-1,17,x
CC(=O)Oc1ccc(/C=C2/SC(=S)N(Cc3ccccc3)C2=O)cc1,14,50*,28,-7,47*,72*
Cn1c(=O)c(C(=S)NC(=O)C2CC2)c(N)n(Cc2ccccc2)c1=O,x,x,x,-13,42*,72*
O=C(O)c1ccc(-c2cccc(-c3nn4c(=O)cc(N5CCNCC5)nc4s3)c2)cc1,-5,x,0,x,x,x
O=C(C[N+]1(CC#Cc2ccccc2)CCOCC1)c1ccc(Cl)cc1,7,62*,42*,-12,90*,108*
CCOC(=O)[C@H]1[C@H]2COc3ccc(C)cc3[C@@H]2N2C(=O)[C@@H](CO)NC(=O)[C@@]12C,-14,8,-2,-3,-8,x
O=C(NNc1ccc(-c2csnn2)cc1)c1cc(Cl)cc(Cl)c1,14,47,14,-8,54*,65*
CCCCn1c(NC(=O)c2ccc(Br)o2)c(S(=O)(=O)c2ccccc2)c2nc3ccccc3nc21,13,12,10,-10,55*,-11
Nc1c(C(=O)NCc2ccco2)c2nc3ccccc3nc2n1CCc1ccc(F)cc1,3,-4,6,-10,55*,-12
C=CCN(c1ccccc1)S(=O)(=O)c1cccc(C(=O)NCC(c2cccs2)N2CCOCC2)c1 (stereo unspecified),1,24,-3,-3,10,x
CCSC1(SCC)N=C(N)C2(C#N)C(c3ccc(OC)c(OC)c3OC)C12C#N (stereo unspecified),21,58*,39,-4,51*,72*
N#CC(c1cccc(Cl)c1)c1ccc2c(C(F)(F)F)cc(C(F)(F)F)nc2n1 (stereo unspecified),-35,50,35,-10,46*,76*
